Assays:
[1] = target: T1, C5a anaphylatoxin chemotactic receptor 1 (Homo sapiens) (UniProt P21730); assay: Binding affinity to C5aR1 receptor (unknown origin) assessed as binding constant; conditions: time 10.0 min
T1 sequence (whole entry): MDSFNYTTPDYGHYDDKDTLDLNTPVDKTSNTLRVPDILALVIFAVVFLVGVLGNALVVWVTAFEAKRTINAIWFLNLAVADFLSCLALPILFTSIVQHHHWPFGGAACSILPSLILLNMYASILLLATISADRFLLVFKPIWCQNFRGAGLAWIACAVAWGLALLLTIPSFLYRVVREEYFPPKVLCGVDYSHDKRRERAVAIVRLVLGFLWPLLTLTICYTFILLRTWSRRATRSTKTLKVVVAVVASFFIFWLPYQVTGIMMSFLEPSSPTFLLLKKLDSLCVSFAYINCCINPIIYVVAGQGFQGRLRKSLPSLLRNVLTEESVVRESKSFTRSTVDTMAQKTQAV

[2] = Passive permeability across apical to basolateral side in dog RRCK cells incubated for 30 mins; format: ADME, cell-based, Canis lupus familiaris, MDCKII-LE; conditions: MDCK, read-out: permeability
Outline: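 Passive absorptive permeability was measured from the apical to the basolateral side in RRCK cells after a 30 min preincubation. Values are reported as the mean, in 10–6 cm/s.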

Papp A→B at 0.5 h [2]	Compound	Kb ([1]; filed as antagonist)	Kb [1]
2.6 ×10⁻⁶ cm/s	C[C@@H](Cc1ccccc1)C(=O)N[C@H]1CCCN(C)C(=O)[C@H](Cc2ccccc2)NC(=O)[C@H](Cc2ccc(F)cc2)NC(=O)[C@@H](CC2CCCCC2)NC(=O)[C@@H]2CCCN2C1=O	36.3 nM	–
0.4 ×10⁻⁶ cm/s	CCN1CC[C@H](NC(=O)c2ccnn2-c2ccccc2)C(=O)N[C@@H]([C@@H](C)O)C(=O)N[C@@H](CC(C)C)C(=O)N[C@@H](Cc2ccc(F)cc2)C(=O)N[C@@H](Cc2ccccc2)CC1=O	54 nM	–
6.5 ×10⁻⁶ cm/s	C[C@@H](Cc1ccccc1)C(=O)N[C@@H]1C(=O)N2CCC[C@H]2C(=O)N[C@H](CC2CCCCC2)C(=O)N[C@@H](Cc2ccc(F)cc2)C(=O)N[C@@H](Cc2ccccc2)C(=O)N2CCC1CC2	82.8 nM	–
4.2 ×10⁻⁶ cm/s	CCCC[C@H]1C(=O)N(C)CCC[C@H](NC(=O)[C@@H](C)Cc2ccccc2)C(=O)N2CCC[C@H]2C(=O)N[C@H](CC2CCCCC2)C(=O)N[C@@H](Cc2ccc(F)cc2)C(=O)N1C	–	> 9500 nM
2.6 ×10⁻⁶ cm/s	CCCC[C@@H]1NC(=O)[C@H](Cc2ccc(F)cc2)N(C)C(=O)[C@@H](CC2CCCCC2)NC(=O)[C@@H]2CCCN2C(=O)[C@@H](NC(=O)[C@@H](C)Cc2ccccc2)CCCN(C)C1=O	–	> 10000 nM
5.5 ×10⁻⁶ cm/s	C[C@@H](Cc1ccccc1)C(=O)N[C@H]1CCCN(C)C(=O)[C@H](Cc2ccccc2)NC(=O)[C@H](Cc2ccc(F)cc2)NC(=O)[C@@H](CC2CCCCC2)NC(=O)[C@H]([C@@H](C)O)NC1=O	38.9 nM	–
5 ×10⁻⁶ cm/s	C[C@@H](Cc1ccccc1)C(=O)N[C@H]1CCN(C)C(=O)C[C@H](Cc2ccccc2)NC(=O)[C@H](Cc2ccc(F)cc2)NC(=O)[C@@H](CC2CCCCC2)NC(=O)[C@@H]2CCCN2C1=O	5.52 nM	–
2.1 ×10⁻⁶ cm/s	C[C@@H](Cc1ccccc1)C(=O)N[C@H]1CCN(C)C(=O)C[C@H](Cc2ccccc2)NC(=O)[C@H](Cc2ccc(F)cc2)N(C)C(=O)[C@@H](CC2CCCCC2)NC(=O)[C@@H]2CCCN2C1=O	127 nM	–
11.1 ×10⁻⁶ cm/s	C[C@@H](Cc1ccccc1)C(=O)N[C@H]1CCCN(C)C(=O)[C@H](Cc2ccccc2)NC(=O)[C@H](Cc2ccc(F)cc2)NC(=O)[C@@H](CC2CCCCC2)NC(=O)[C@@H]2CCN2C1=O	57.5 nM	–
3.4 ×10⁻⁶ cm/s	C[C@@H](Cc1ccccc1)C(=O)N[C@H]1CC[C@H]2CCCN2C(=O)[C@H](Cc2ccccc2)NC(=O)[C@H](Cc2ccc(F)cc2)NC(=O)[C@@H](CC2CCCCC2)NC(=O)[C@@H]2CCCN2C1=O	46.5 nM	–
4.4 ×10⁻⁶ cm/s	CCCC[C@@H]1NC(=O)[C@H](Cc2ccc(F)cc2)NC(=O)[C@@H](CC2CCCCC2)N(C)C(=O)[C@@H]2CCCN2C(=O)[C@@H](NC(=O)[C@@H](C)Cc2ccccc2)CCCN(C)C1=O	–	> 10000 nM

From ChEMBL document CHEMBL6127151, “Cyclic Peptide C5aR1 Antagonist Design Using Solution Conformational Analysis Derived from Residual Dipolar Couplings” (ACS Med Chem Lett, 2024)
